Screening data (PubChem)
In the library only some 9.8% were active in any assay of this set; here they are far more common.
PMI act satM6P = activators of human phosphomannose isomerase at near-saturating mannose 6-phosphate; coupled PMI enzyme assay, resazurin fluorescence, 20 min; hits give high values; 1 = untreated enzyme, 0 = substrate-free blank; activation factor at 20 µM; hit rate 0.34% among 190,000; AID 1216;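 active = activation factor of 2 or more at 20 µM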
Target sequence (P34949 whole entry, looked up): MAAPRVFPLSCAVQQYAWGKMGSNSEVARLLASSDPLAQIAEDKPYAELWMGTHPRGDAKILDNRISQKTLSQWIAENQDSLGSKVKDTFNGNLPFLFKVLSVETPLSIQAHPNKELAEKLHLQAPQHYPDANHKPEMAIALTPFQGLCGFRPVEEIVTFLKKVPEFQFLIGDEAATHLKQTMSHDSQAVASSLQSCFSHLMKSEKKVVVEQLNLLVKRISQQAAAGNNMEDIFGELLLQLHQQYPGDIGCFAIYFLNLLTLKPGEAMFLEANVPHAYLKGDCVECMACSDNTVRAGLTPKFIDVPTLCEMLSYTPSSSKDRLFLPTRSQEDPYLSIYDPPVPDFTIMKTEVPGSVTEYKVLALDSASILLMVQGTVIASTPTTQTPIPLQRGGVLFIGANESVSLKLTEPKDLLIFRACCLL
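Test system: human phosphomannose isomerase with PGI, G6PDH, diaphorase coupling enzymes; Amount: PMI at 15 ng/mL final; Reagent: Mannose-6-phosphate 1.0 mM (near-saturating) plus 0.22 mM NADP+; Timing: 20 min, room temperature; Technique: resorufin fluorescence at Ex 544/Em 590 nm; Dosing: 20 µM single dose.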
Lmaj promast = inhibitors of Leishmania major promastigote growth; Leishmania major promastigotes, resazurin fluorescence viability; hit rate 9% among 200,000; inhibition, % at 10 µM; in the data active = inhibition above about 50%;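 also: promastigotes grown with compound for 44 hours at 28 °C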
m-calpain inh = inhibitors of pig calpain II. inhibition, % at 16 µM. purified calpain II, fluorogenic peptide substrate, 30 min. hit rate 0.37% among 220,000;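 active = inhibition above about 50%, limit read from the data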
PMI act = activators of human phosphomannose isomerase | P34949 | purified human PMI, coupled resazurin fluorescence, 20 min; hits give high values; 1 = vehicle control, 0 substrate-free wells | activation factor at 20 µM | hit rate 0.005% among 190,000 | AID 1214;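 active = activation factor of 2 or more at 20 µM, relative to plate controls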
WT yeast gro inh = growth inhibition of WT yeast, mitochondrial fusion screen; AID 1362; mitochondrial fusion phenotypic screen, WT strain; hit rate 2.1% among 190,000; inhibition, % at 10 µM; in the data active = inhibition above about 58%; tested in S. cerevisiae
Rad51 HR inh = Rad51 (human) homologous recombination inhibition | Q06609 | hRad51 DNA strand exchange, fluorescence dequenching | inhibition, % at 10 µM | hit rate 0.085% among 200,000;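 active = inhibition above 40% at the single screening dose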
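Test system: preformed human Rad51 ssDNA filaments. Compound dosing: single dose, 10 µM final compound. Incubation: filaments 15 min 37 °C, then compound 30 min. Technique: FRET fluorescence dequenching, excitation 485 nm, emission 520 nm. Read-out basis: percent inhibition from fluorescence, normalised to plate control and blank means. Benchmarks: plate controls and plate blanks.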
Numbers stand for hits; – = inactive; · = not tested or not shown.

SMILES | PMI act satM6P | Lmaj promast | m-calpain inh | PMI act | WT yeast gro inh | Rad51 HR inh
CCCCCc1ccc(OCCC[n+]2ccccc2)c(CCCCC)c1 | · | · | – | · | · | –
Cc1ccc(-c2nc3ccccc3nc2NN)cc1 | · | · | – | · | · | –
Cc1ccc2nc(-c3ccc(NC(=O)CN4C(=O)c5ccccc5C4=O)cc3)sc2c1 | – | – | – | – | – | –
CCCCCc1ccc(OCCOCCn2c[n+](C)c3ccccc32)c(CCCCC)c1 | – | 101 | – | – | 96 | –
Cc1c(C(=O)NCc2ccc3c(c2)OCO3)oc2ccc(Br)cc12 | – | – | – | – | 62 | –
CN(C)CCCN(Cc1cc2cc3c(cc2[nH]c1=O)OCO3)C(=S)Nc1ccccc1 | – | – | – | – | – | –
CCOc1ccc(NC(=O)C2CC(C)=C(C)CC2C(=O)O)cc1 (stereo not drawn) | – | 81 | – | – | – | –
CN=c1scc(-c2cccs2)n1/N=C/c1ccc(O)c(O)c1O | – | – | – | – | – | –
CCCN1CCC(=NNc2ccc(S(=O)(=O)N3CCOCC3)cc2[N+](=O)[O-])CC1 | – | 100 | – | – | – | –
NS(=O)(=O)c1cccc(NC(=O)CN2CCN(Cc3ccc4c(c3)OCO4)CC2)c1 | – | 53 | – | – | – | –
CCN1CCN(C(=O)C2(NC(=O)Nc3ccccc3Cl)CCCCC2)CC1 | – | 55 | – | – | – | –
COc1cc(OC)c(OC)cc1/C=N/NC(=O)c1cc(-c2cccn2C)n[nH]1 | – | – | – | – | – | –
Cc1nc([N+](=O)[O-])c(Br)n1CC(=O)c1ccc2ccccc2c1 | – | 100 | – | – | – | –
CCC1CN(C(=O)Nc2ccc(C)cc2)c2cc(C)ccc2O1 (stereo not drawn) | – | – | – | – | – | –
CCOC(=O)C1(Cc2ccccc2C(F)(F)F)CCN(CCCn2cccn2)CC1 | – | 88 | – | – | – | –
CCc1ccc(OCC(=O)NC(NC(=S)Nc2ccc(Cl)cc2)C(Cl)(Cl)Cl)cc1 (stereo not drawn) | – | 60.8 | – | – | – | –
CC(C)C(=O)Nc1ccc(S(=O)(=O)Nc2nccc(/C=C/c3ccccc3)n2)cc1 | – | – | – | – | – | –
CN1CC(=O)N(CC(=O)Nc2ccc3c(c2)CCC3)C1=O | – | – | – | – | – | –
Cc1[nH][nH]c(=O)c1C(c1ccc(-c2cccc(Cl)c2)o1)c1c(C)[nH][nH]c1=O | · | · | – | · | · | –
CCn1c2ccccc2c2nnc(SCc3ccccc3)nc21 | – | – | – | – | 58.2 | –
Cc1cc2nc(CS)[nH]c2cc1C | · | · | – | · | · | –
Cn1cc(CN2CCCC(CO)(Cc3ccccc3)C2)cn1 (stereo not drawn) | – | 77 | – | – | – | –
COc1ccc(N2C(=O)CCC2(C#N)c2ccc(Br)cc2)cc1 (stereo not drawn) | – | – | – | – | – | –
CCN(CC)S(=O)(=O)c1ccc(Cl)c(C(=O)Nc2ccc(Cl)cc2[N+](=O)[O-])c1 | – | 85.0 | – | – | – | –
CC(=O)c1cccc(NC(=O)C2C(c3ccccc3)C2(Cl)Cl)c1 (stereo not drawn) | – | – | – | – | – | –
SMILES | PMI act satM6P | Lmaj promast | m-calpain inh | PMI act | WT yeast gro inh | Rad51 HR inh
O=C(Nc1ccccc1)OC1CCC2CC1CCC2OC(=O)Nc1ccccc1 (stereo not drawn) | – | – | – | – | 67 | –
COc1ccc(OC)c(NS(=O)(=O)c2cc(OC)ccc2OC)c1 | – | 87 | – | – | – | –
COCCN1Cc2cccc(C(=O)Nc3c(C)cc(C)cc3C)c2C1=O | – | 71.8 | – | – | – | –
CCCNC(=O)NC(C)C12CC3CC(CC(C3)C1)C2 (stereo not drawn) | – | – | – | – | – | –
COc1cccc(OC)c1C(=O)NC(C)C12CC3CC(CC(C3)C1)C2 (stereo not drawn) | – | – | – | – | 62 | –
OCCC1CN(CC#Cc2ccccc2)CCN1C1CCCC1 (stereo not drawn) | – | – | – | – | – | –
COc1ccc(CNCC(O)(c2ccc(Cl)cc2)c2ccc(Cl)cc2)cc1 | – | 100.5 | – | – | – | –
COc1ccc(CN2CCN(C3CCSCC3)CC2CCO)c(C)c1C (stereo not drawn) | – | 87.6 | – | – | – | –
N=c1c2c(-c3ccccc3)c(-c3ccccc3)n(Cc3ccco3)c2ncn1CCCN1CCOCC1 | – | 100.5 | – | – | – | –
CCOC(=O)C1C(c2ccc([N+](=O)[O-])cc2)C2C(=O)NN=C2CC1(C)O (stereo not drawn) | · | · | – | · | · | –
Nc1nc2n(n1)C(c1cccc(Br)c1)CC(c1ccccc1)N2 (stereo not drawn) | – | 78 | – | – | – | –
O=C(CSc1nc2ccccc2c(=O)[nH]1)NCc1ccc(Cl)cc1 | – | – | – | – | – | ·
O=C(Cc1ccccc1)N/N=C/c1ccc(-c2ccc([N+](=O)[O-])cc2)o1 | – | – | – | – | – | ·
Cc1cc([N+](=O)[O-])c(C)cc1-c1ccc(/C=N/NC(=O)c2cccnc2)o1 | – | 100 | – | – | – | –
Cc1ccc(-c2csc3nc(SCC(N)=O)n(Cc4ccccc4)c(=O)c23)cc1 | – | 51.5 | – | – | – | –
Nc1nccc(-c2ccc(-n3cccc3)cc2)n1 | – | – | – | – | – | –
COc1ccccc1NCC(=O)n1nc(C)cc1C | – | – | – | – | – | –
Oc1ccccc1-c1cc(-c2ccc3c(c2)OCCO3)n[nH]1 | – | – | 53.8 | – | – | ·
CN1CC(=O)Nc2ccc(F)cc2C1=O | – | – | – | – | 59.7 | ·
Cc1nc2ccc(NC(=O)c3ccccc3)cc2s1 | – | – | – | – | – | –
Cc1ccsc1/C=N/NC(=O)Cc1ccc(Cl)cc1 | · | · | – | · | · | –
Cn1c(=O)c2c(ncn2CCC(=O)N/N=C/c2cccnc2)n(C)c1=O | · | · | – | · | · | –
CCOc1ccc(Oc2c(/C=N/NC(=O)C3CC3)c(C)nn2-c2ccccc2)cc1 | – | – | – | – | – | ·
COCCN1CCN(Cc2cn(C)nc2-c2ccc(Oc3ccccc3)cc2)CC1 | · | · | – | · | · | –
O=C(N=Nc1c(O)[nH]c2ccc(F)cc12)C1COc2ccccc2O1 (stereo not drawn) | · | · | – | · | · | –
COc1cccc(/C=N/NC(=O)c2ccc(=O)n(C)c2)c1O | – | 81 | – | – | – | ·
COc1ccc(CN2CCCC(CNC(=O)c3ccc(F)cc3)C2)c(F)c1 (stereo not drawn) | – | 89 | – | – | – | –
O=C(O)/C=C/C(=O)N1CCN(c2ccc(F)cc2)CC1 | – | – | – | – | – | –
CCCSc1nc2sc3c(c2c(=O)[nH]1)CCN(Cc1ccccc1)C3 | – | – | – | – | – | –
